Assays:
Trypanosoma cruzi [1] = test: Effect on oxygen uptake per mg of protein in Trypanosoma cruzi Tulahuen epimastigotes relative to control; type: functional; design: concentration or dose not given beside the values
In short: (§1)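 Tulahuen epimastigotes were harvested on day 4 or 5 (500g, 10 min), washed and resuspended in 0.05 M sodium phosphate buffer pH 7.4 (0.107 M NaCl, 0.05 M KH2PO4). Respiration was measured polarographically with a Clark electrode as nanoatoms-gram O/min/mg protein, as % of control. Redox cycling was measured with 20 mM KCN, as % of KCN control. Values are means of three experiments.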

Trypanosoma cruzi [2] = test: Growth inhibition of Trypanosoma cruzi Tulahuen epimastigotes assessed as drug level causing decrease in growth constant; type: functional, organism-based
In short: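 Tulahuen epimastigotes were seeded at 3 × 10^6/mL in Diamond's medium with 4 µM hemin, 5% FBS and penicillin/streptomycin at 28 °C. Drugs were added in DMSO (1% final) at several concentrations, in triplicate. Growth was followed daily for 10 days by nephelometry and fitted to first-order kinetics to give the growth constant k. ICk50 is the concentration lowering k by 50%.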

Trypanosoma cruzi [3] = test: Effect on oxygen redox cycling in Trypanosoma cruzi Tulahuen assessed as oxygen consumption per mg of protein relative to control; type: functional; design: concentration or dose not given beside the values; in short: as §1
Trypanosoma cruzi [4] = test: Antitrypanosomal activity against Trypanosoma cruzi MF assessed as trypomastigote viability at 0.19 uM by MTT assay relative to control
Trypanosoma cruzi [5] = test: Antitrypanosomal activity against Trypanosoma cruzi MF assessed as trypomastigote viability at 20.1 uM by MTT assay relative to control
Trypanosoma cruzi [6] = test: Antitrypanosomal activity against Trypanosoma cruzi MF assessed as trypomastigote viability at 38.1 uM by MTT assay relative to control
Trypanosoma cruzi [7] = test: Antitrypanosomal activity against Trypanosoma cruzi MF assessed as trypomastigote viability at 22.2 uM by MTT assay relative to control
Trypanosoma cruzi [8] = test: Antitrypanosomal activity against Trypanosoma cruzi MF assessed as trypomastigote viability at >100 uM by MTT assay relative to control
Trypanosoma cruzi [9] = test: Antitrypanosomal activity against Trypanosoma cruzi MF assessed as trypomastigote viability at 1.93 uM by MTT assay relative to control
Trypanosoma cruzi [10] = test: Antitrypanosomal activity against Trypanosoma cruzi MF assessed as trypomastigote viability at 24.7 uM by MTT assay relative to control
Trypanosoma cruzi [11] = test: Antitrypanosomal activity against Trypanosoma cruzi MF assessed as trypomastigote viability at 31.3 uM by MTT assay relative to control
Trypanosoma cruzi [12] = test: Antitrypanosomal activity against Trypanosoma cruzi MF assessed as trypomastigote viability at 24.5 uM by MTT assay relative to control
Trypanosoma cruzi [13] = test: Antitrypanosomal activity against Trypanosoma cruzi MF assessed as viability at 3.75 uM by MTT assay relative to control

Row | Compound | IC50 (Trypanosoma cruzi [2]) | Activity (Trypanosoma cruzi [1]) | Activity (Trypanosoma cruzi [3]) | further results
1 | CC1(C)CC(O)C2=C(O1)C(=O)c1ncccc1C2=O (stereo not given) | 0.19 µM | 33.2% | 55% | Activity (Trypanosoma cruzi [4]): 8.8%
2 | CC1(C)CCC2=C(O1)c1ccccc1C(=O)C2=O [LAPACHONE] | 24.7 µM | 107.5% | 100% | Activity (Trypanosoma cruzi [10]): 2.9%
3 | CC1CC(c2ccccc2)C2=C(O1)C(=O)c1ccccc1C2=O (stereo not given) | 26.2 µM | 95.4% | 96% | –
4 | CC(C)=CCC1=C(O)C(=O)c2ccccc2C1=O [LAPACHOL] | 31.3 µM | 51.8% | 82% | Activity (Trypanosoma cruzi [11]): 41.7%
5 | CC1CCC2=C(O1)C(=O)c1ccccc1C2=O (stereo not given) | 24.5 µM | 138.8% | 173% | Activity (Trypanosoma cruzi [12]): 15.6%
6 | CC(=O)CCC1=C(O)C(=O)c2ccccc2C1=O | 35.2 µM | 100.6% | 100% | –

More lines, main results first:

Row | IC50 (Trypanosoma cruzi [2]) | Compound | Activity (Trypanosoma cruzi [1]) | Activity (Trypanosoma cruzi [3]) | further results
7 | 20.6 µM | O=C(Cn1ccnc1[N+](=O)[O-])NCc1ccccc1 [BENZNIDAZOLE] | 57.8% | 82% | –
8 | 20.1 µM | CC1(C)C=CC2=C(O1)C(=O)c1ncccc1C2=O | 243.3% | 254% | Activity (Trypanosoma cruzi [5]): 44.8%
9 | 38.1 µM | COc1cccc2c1C(=O)C1=C(C=CC(C)(C)O1)C2=O | 100.2% | 100% | Activity (Trypanosoma cruzi [6]): 26.7%
10 | 22.2 µM | CC(=O)OC1CC(C)(C)OC2=C1C(=O)c1ccccc1C2=O (stereo not given) | 135.5% | 168% | Activity (Trypanosoma cruzi [7]): 32.9%
11 | 9.5 µM | CC1CS(=O)(=O)CCN1/N=C/c1ccc([N+](=O)[O-])o1 (stereo not given) [NIFURTIMOX] | 120.4% | 113% | –
12 | > 100 µM | CC(C)(O)CCC1=C(O)C(=O)c2ccccc2C1=O | 125% | 109% | Activity (Trypanosoma cruzi [8]): 112.6%
13 | 1.93 µM | CC1CCC2=C(O1)c1ccccc1C(=O)C2=O (stereo not given) | 100.6% | 100% | Activity (Trypanosoma cruzi [9]): 40.3%
14 | 36.3 µM | CC(=O)CC1CCC2=C(O1)C(=O)c1ccccc1C2=O (stereo not given) | 142.5% | 168% | –
15 | 3.75 µM | CC1(C)OC2=C(CC1O)C(=O)C(=O)c1ccccc12 (stereo not given) | 96.8% | 100% | Activity (Trypanosoma cruzi [13]): 30.4%

Source: ChEMBL document CHEMBL1143992, “Trypanosoma cruzi: activities of lapachol and alpha- and beta-lapachone derivatives against epimastigote and trypomastigote forms” (Bioorg Med Chem, 2008)
